From ChEMBL document CHEMBL1141408, “Synthesis and antimalarial activity of new isotebuquine analogues” (J Med Chem, 2007)
In brackets after ≈: the same amount, converted by molar mass. Activity calls are given as the source filed them. No cut-off for these calls is given here.

Tests used:
Plasmodium falciparum [1] = test: Antimalarial activity against chloroquine-sensitive Plasmodium falciparum D6; type: functional, organism-based
In short: (§1)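 Compound DMSO stocks were diluted 400-fold in RPMI 1640 with 25 mM Hepes, 32 mM NaHCO₃ and 10% Albumax I, then 2-fold serially over 11 concentrations. Parasites were exposed for 48 h at 37 °C under 5% O₂/5% CO₂/90% N₂, pulsed with [³H]-hypoxanthine for 18 h, and DNA was harvested onto glass filters for scintillation counting. IC50 was derived by nonlinear-regression logistic dose-response fitting.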

Plasmodium falciparum [2] = test: Antimalarial activity against chloroquine-resistant Plasmodium falciparum W2; type: functional, organism-based; in short: as §1
Plasmodium falciparum [3] = test: Antimalarial activity against chloroquine-resistant Plasmodium falciparum TM91C235; type: functional, organism-based; in short: as §1
[4] = Toxicity against murine J774 macrophage cells; type: cell-based; conditions: mouse
In short: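 Murine J774 monocyte-like macrophage subclone G8, maintained in DMEM with 10% fetal calf serum, 2 mM L-glutamine and 50 µg/mL gentamicin at 37 °C in 5% CO2/95% air. Cells seeded at 1 × 10⁴/well and left 24 h. Drug or solvent control, diluted in medium, then added for 72 h. Viability read by MTS tetrazolium/formazan conversion after 1–2 h at 37 °C.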

CC(C)(C)NCc1c(Nc2ccnc3cc(Cl)ccc23)cc(O)cc1-c1ccc(Cl)cc1 gave an IC50 (Plasmodium falciparum [1]) of 0.3 ng/mL (≈ 0.643 nM), an IC50 (Plasmodium falciparum [2]) of 0.4 ng/mL (≈ 0.858 nM) and an IC50 (Plasmodium falciparum [3]) of 1.78 ng/mL (≈ 3.82 nM). It also gave an IC50 [4] of 6100 ng/mL (≈ 13100 nM).

Molecule CC(C)(C)NCc1c(O)cc(-c2ccc(Cl)cc2)c(CNC(C)(C)C)c1Nc1ccnc2cc(Cl)ccc12 has an IC50 (Plasmodium falciparum [1]) of 2.2 ng/mL (≈ 3.99 nM), an IC50 (Plasmodium falciparum [2]) of 2.6 ng/mL (≈ 4.71 nM) and an IC50 (Plasmodium falciparum [3]) of 2.3 ng/mL (≈ 4.17 nM). For the same molecule, the IC50 [4] was 3600 ng/mL (≈ 6530 nM).

With CC(C)(C)NCc1c(O)cc(-c2ccc(C(F)(F)F)cc2)c(CNC(C)(C)C)c1Nc1ccnc2cc(Cl)ccc12 the IC50 (Plasmodium falciparum [1]) was 1.9 ng/mL (≈ 3.25 nM), the IC50 (Plasmodium falciparum [2]) was 2.8 ng/mL (≈ 4.79 nM) and the IC50 (Plasmodium falciparum [3]) was 2 ng/mL (≈ 3.42 nM). For the same molecule, the IC50 [4] was 750 ng/mL (≈ 1280 nM).

CC(C)(C)NCc1c(O)cc(-c2ccc(Cl)cc2)c(CNC(C)(C)C)c1Nc1cc[n+]([O-])c2cc(Cl)ccc12 gave an IC50 (Plasmodium falciparum [1]) of 4.1 ng/mL (≈ 7.22 nM), an IC50 (Plasmodium falciparum [2]) of 9.1 ng/mL (≈ 16 nM) and an IC50 (Plasmodium falciparum [3]) of 8.5 ng/mL (≈ 15 nM).

Molecule CC(C)(C)NCc1c(O)cc(-c2ccc(Cl)cc2)cc1Nc1ccnc2cc(Cl)ccc12 has an IC50 (Plasmodium falciparum [1]) of 1.4 ng/mL (≈ 3 nM), an IC50 (Plasmodium falciparum [2]) of 1.6 ng/mL (≈ 3.43 nM) and an IC50 (Plasmodium falciparum [3]) of 1.7 ng/mL (≈ 3.64 nM). The IC50 [4] was 1600 ng/mL (≈ 3430 nM).

For CC(C)(C)NCc1c(Nc2ccnc3cc(Cl)ccc23)cc(O)cc1-c1ccc(C(F)(F)F)cc1, the IC50 (Plasmodium falciparum [1]) was 7.1 ng/mL (≈ 14.2 nM), the IC50 (Plasmodium falciparum [2]) was 130 ng/mL (≈ 260 nM) and the IC50 (Plasmodium falciparum [3]) was 63 ng/mL (≈ 126 nM). For the same molecule, the IC50 [4] was 11600 ng/mL (≈ 23200 nM).

CC(C)(C)NCc1c(Nc2cc[n+]([O-])c3cc(Cl)ccc23)cc(O)cc1-c1ccc(Cl)cc1 showed an IC50 (Plasmodium falciparum [1]) of 4.3 ng/mL (≈ 8.91 nM), an IC50 (Plasmodium falciparum [2]) of 9.2 ng/mL (≈ 19.1 nM) and an IC50 (Plasmodium falciparum [3]) of 8.8 ng/mL (≈ 18.2 nM).

CC(C)(C)NCc1c(O)cc(-c2ccc(C(F)(F)F)cc2)cc1Nc1ccnc2cc(Cl)ccc12 gave an IC50 (Plasmodium falciparum [1]) of 1.8 ng/mL (≈ 3.6 nM), an IC50 (Plasmodium falciparum [2]) of 2.1 ng/mL (≈ 4.2 nM) and an IC50 (Plasmodium falciparum [3]) of 1.8 ng/mL (≈ 3.6 nM). For the same molecule, the IC50 [4] was 1700 ng/mL (≈ 3400 nM).

CC(C)(C)NCc1c(O)cc(Nc2ccnc3cc(Cl)ccc23)c(CNC(C)(C)C)c1-c1ccc(Cl)cc1 showed an IC50 (Plasmodium falciparum [1]) of 2.8 ng/mL (≈ 5.08 nM), an IC50 (Plasmodium falciparum [2]) of 5.3 ng/mL (≈ 9.61 nM) and an IC50 (Plasmodium falciparum [3]) of 2.5 ng/mL (≈ 4.53 nM). For the same molecule, the IC50 [4] was 2800 ng/mL (≈ 5080 nM).

CC(C)(C)NCc1c(O)cc(Nc2ccnc3cc(Cl)ccc23)cc1-c1ccc(C(F)(F)F)cc1 showed an IC50 (Plasmodium falciparum [1]) of 1.2 ng/mL (≈ 2.4 nM), an IC50 (Plasmodium falciparum [2]) of 14 ng/mL (≈ 28 nM) and an IC50 (Plasmodium falciparum [3]) of 73 ng/mL (≈ 146 nM).

In the case of CC(C)(C)NCc1cc(Nc2cc[n+]([O-])c3cc(Cl)ccc23)cc(-c2ccc(Cl)cc2)c1O, the IC50 (Plasmodium falciparum [1]) is reported as 1.5 ng/mL (≈ 3.11 nM), the IC50 (Plasmodium falciparum [2]) is reported as 0.9 ng/mL (≈ 1.87 nM) and the IC50 (Plasmodium falciparum [3]) is reported as 2.3 ng/mL (≈ 4.77 nM). The IC50 [4] was 7200 ng/mL (≈ 14900 nM).

For Oc1cc(Nc2ccnc3cc(Cl)ccc23)cc(-c2ccc(Cl)cc2)c1, the IC50 (Plasmodium falciparum [1]) was 8.8 ng/mL (≈ 23.1 nM), the IC50 (Plasmodium falciparum [2]) was 22.4 ng/mL (≈ 58.8 nM) and the Activity (Plasmodium falciparum [3]) was “inactive”.

With [O-][n+]1ccc(Nc2cc(O)cc(-c3ccc(Cl)cc3)c2)c2ccc(Cl)cc21 the IC50 (Plasmodium falciparum [1]) was 397 ng/mL (≈ 999 nM), the IC50 (Plasmodium falciparum [2]) was > 1000 ng/mL and the IC50 (Plasmodium falciparum [3]) was 580 ng/mL (≈ 1460 nM).

Work on CC(C)(C)NCc1c(O)cc(Nc2ccnc3cc(Cl)ccc23)c(CNC(C)(C)C)c1-c1ccc(C(F)(F)F)cc1 yielded an IC50 (Plasmodium falciparum [1]) of 1.8 ng/mL (≈ 3.08 nM), an IC50 (Plasmodium falciparum [2]) of 3.6 ng/mL (≈ 6.15 nM) and an IC50 (Plasmodium falciparum [3]) of 3 ng/mL (≈ 5.13 nM).

For CC(C)(C)NCc1cc(Nc2ccnc3cc(Cl)ccc23)cc(-c2ccc(Cl)cc2)c1O [TEBUQUINE], the IC50 (Plasmodium falciparum [1]) was 0.1 ng/mL (≈ 0.214 nM), the IC50 (Plasmodium falciparum [2]) was 0.04 ng/mL (≈ 0.0858 nM) and the Activity (Plasmodium falciparum [3]) was “inactive”. For the same molecule, the IC50 [4] was 1800 ng/mL (≈ 3860 nM).

In the case of Oc1cc(Nc2ccnc3cc(Cl)ccc23)cc(-c2ccc(C(F)(F)F)cc2)c1, the IC50 (Plasmodium falciparum [1]) is reported as 15 ng/mL (≈ 36.2 nM), the IC50 (Plasmodium falciparum [2]) is reported as 300 ng/mL (≈ 723 nM) and the IC50 (Plasmodium falciparum [3]) is reported as 140 ng/mL (≈ 338 nM).
